Compounds with a hit are over-represented: about 2.6% of the library has one in this group of screens.
ABHD5 PLIN5 PPI: ABHD5-PLIN5 protein interaction inhibition; Q00G26+Q8WTS1; Split G. princeps luciferase complementation, luminescence, 4 h; inhibition, % at 4 µM; 0.78% of 360,000 active;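 active means inhibition above the mean inhibition across every tested compound plus 3 SD, cut at about 22% in these data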;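 further: 0% = DMSO only wells and the 100% control is not disclosed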
NadD block: NadD (S. aureus) enzyme inhibition. 0.78% of 360,000 active. inhibition, % at 20 µM. purified NadD enzyme, colorimetric absorbance read-out; in the data active means inhibition above about 26%
rCAG RNA binder: binds r(CAG) RNA repeats; r(CAG) RNA repeat, TO-PRO-1 dye displacement fluorescence; 1.3% of 370,000 active; inhibition, % at 3 µM;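 active means inhibition above the plate cutoff, the mean of all test compounds on that plate plus 3 SD, cut at about 35% in these data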;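 further: 0% = DMSO alone and 100% = 100 µM mitoxantrone as full dye displacement; higher means more dye released from RNA so lower well fluorescence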
HCV core dimer: HCV core protein dimerization inhibition; TR-FRET GST/Flag-core106 dimerization, 1536-well; inhibition, % at 5 µM; 0.33% of 300,000 active; AID 1899;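 active means inhibition above the mean of all tested compounds plus 3 SD, set per screening campaign, cut at about 45% in these data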
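System: GST/Flag-tagged HCV core106 proteins. Incubation: compound-protein-antibody incubation 4 h at 22.5 °C. Technique: HTRF with 340 nm excitation, 617/671 nm emission. Medium: KF-containing HEPES buffer, pH 7.45, DTT, CHAPS, BSA. Read-out: inhibition (%) from 671 over 617 nm ratio. Also added: Eu(K)-anti-GST 90 ng/mL plus XL665-anti-Flag 1 µg/mL.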
ABHD5-PLIN5 conf: confirmation of human ABHD5-PLIN5 interaction inhibitors; AID 651612; 67% of 2,200 active; inhibition, % at 4 µM; biochemical ABHD5-PLIN5 interaction, luminescence; shares compounds with ABHD5 PLIN5 PPI; in the data active means inhibition above about 23%;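 further: 0% = DMSO vehicle wells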
HNF4 counter: counter-screen for ABHD5-PLIN5 inhibitors: HNF4 split-luciferase; AID 651674; 77% of 2,200 active; inhibition, % at 4 µM; HNF4 dimerization, luminescence, biochemical; shares compounds with ABHD5 PLIN5 PPI;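 active means mean inhibition across replicate wells exceeding the computed hit threshold, cut at about 13% in these data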;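 further: light from luciferase halves that rejoin when HNF4 fusion proteins dimerize; 0% = DMSO only wells and the 100% control is not given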
Target sequence (P41235 whole entry, looked up, the tested form may be a part): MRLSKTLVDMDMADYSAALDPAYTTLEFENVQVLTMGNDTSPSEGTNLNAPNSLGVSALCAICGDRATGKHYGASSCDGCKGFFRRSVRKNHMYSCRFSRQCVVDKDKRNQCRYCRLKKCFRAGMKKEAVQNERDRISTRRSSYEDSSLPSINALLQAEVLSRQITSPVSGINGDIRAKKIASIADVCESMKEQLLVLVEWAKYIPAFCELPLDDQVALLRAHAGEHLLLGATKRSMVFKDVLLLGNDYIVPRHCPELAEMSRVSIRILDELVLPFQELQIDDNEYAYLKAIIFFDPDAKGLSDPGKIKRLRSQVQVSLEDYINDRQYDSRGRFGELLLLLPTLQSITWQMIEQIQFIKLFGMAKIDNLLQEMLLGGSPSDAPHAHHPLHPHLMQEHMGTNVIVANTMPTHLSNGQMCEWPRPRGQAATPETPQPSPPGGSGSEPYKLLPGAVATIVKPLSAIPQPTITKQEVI
Numbers without * were called inactive.

What do the screens show for `Cc1cccn2c(=O)c3cc(C(=O)NCc4ccco4)c(=N)n(C(C)C)c3nc12`?
ABHD5 PLIN5 PPI: 27*; NadD block: -3; rCAG RNA binder: 4; HCV core dimer: 1; ABHD5-PLIN5 conf: 6; HNF4 counter: 18*

What do the screens show for `CC(NC(=O)/C=C/c1ccco1)c1nc2ccccc2n1Cc1ccccc1F` (centres undefined)?
ABHD5 PLIN5 PPI: 35*; NadD block: 6; rCAG RNA binder: -3; HCV core dimer: 16; ABHD5-PLIN5 conf: 13; HNF4 counter: 12

What do the screens show for `O=C1C(=Cc2ccncc2)CCCc2ccccc21`?
ABHD5 PLIN5 PPI: 18; NadD block: 0; rCAG RNA binder: -1

Results for O=S(=O)(Nc1ccc(Cl)cc1)c1ccc(N2CCOCC2)c(NC(=S)NCCN2CCOCC2)c1 ?
ABHD5 PLIN5 PPI: 31*; NadD block: 0; rCAG RNA binder: 9; HCV core dimer: 0; ABHD5-PLIN5 conf: -5; HNF4 counter: 48*

Results for COc1ccc(NC(=O)Cc2ccccc2)cn1 ?
ABHD5 PLIN5 PPI: 2; NadD block: 0; rCAG RNA binder: -7; HCV core dimer: -5

How did Cc1nc(C(C)NC(=O)c2cc(COc3ccc(C)c(C)c3)on2)c(C)s1 (centres undefined) do in these assays?
ABHD5 PLIN5 PPI: 29*; NadD block: 2; rCAG RNA binder: -5; HCV core dimer: 9; ABHD5-PLIN5 conf: 2; HNF4 counter: 10

Results for O=C(/C=C/c1cccc(OCc2ccccc2)c1)c1cccnc1 ?
ABHD5 PLIN5 PPI: 36*; NadD block: -4; rCAG RNA binder: -3; HCV core dimer: 11; ABHD5-PLIN5 conf: 61*; HNF4 counter: 70*

How did N=c1c2c(-c3ccccc3)c(-c3ccccc3)n(CCc3ccccc3)c2ncn1C1CCC(O)CC1 (centres undefined) do in these assays?
rCAG RNA binder: 10

What do the screens show for `Cc1cc2c(c(=O)n1Cc1ccco1)C(c1cccnc1)C(C#N)=C(N)O2` (centres undefined)?
ABHD5 PLIN5 PPI: 42*; NadD block: 5; rCAG RNA binder: 2; HCV core dimer: 1; ABHD5-PLIN5 conf: 9; HNF4 counter: 24*

Results for Cc1ccc2nc(Cl)c(/C=C/C(=O)c3ccco3)cc2c1 ?
ABHD5 PLIN5 PPI: 24*; NadD block: 23; rCAG RNA binder: 6; HCV core dimer: 7; ABHD5-PLIN5 conf: 92*; HNF4 counter: 86*

Results for O=C(CSc1nnc(COc2ccc(Cl)cc2Cl)o1)Nc1ccccn1 ?
ABHD5 PLIN5 PPI: 5; NadD block: 4; rCAG RNA binder: -2; HCV core dimer: 5

How did O=C(Nc1nc2c(F)cccc2s1)C1CC1 do in these assays?
ABHD5 PLIN5 PPI: 5; NadD block: -1; rCAG RNA binder: 1; HCV core dimer: -9

Results for CCN1c2ccccc2NC2N=C(OC)C(c3ccccc3)C21 (centres undefined) ?
ABHD5 PLIN5 PPI: 48*; NadD block: 7; HCV core dimer: 1; ABHD5-PLIN5 conf: 5; HNF4 counter: 13*

How did C=CCn1c(SCC(C)=O)nc2scc(-c3ccco3)c2c1=O do in these assays?
ABHD5 PLIN5 PPI: 34*; NadD block: 14; rCAG RNA binder: 21; HCV core dimer: 31; ABHD5-PLIN5 conf: 54*; HNF4 counter: 85*

Results for COc1cccc(N=Nc2ccc3cccnc3c2O)c1 ?
ABHD5 PLIN5 PPI: 7; NadD block: 17; rCAG RNA binder: 15; HCV core dimer: -14

Results for CCN(CC)C(=O)c1csc([C@@H]2O[C@H](CO)[C@H](O)[C@H](O)[C@H]2O)n1 ?
ABHD5 PLIN5 PPI: 1; NadD block: -1; rCAG RNA binder: 2

How did Cc1ccc(-n2c(Cc3cccs3)nnc2SCC(=O)Nc2ccc(OCc3ccccc3)cc2)cc1 do in these assays?
rCAG RNA binder: 7

Results for Cc1ccccc1CS(=O)(=O)c1nnc([C@H](CC(C)C)NC(=O)OC(C)(C)C)o1 ?
ABHD5 PLIN5 PPI: 45*; NadD block: 1; rCAG RNA binder: -5; HCV core dimer: 2; ABHD5-PLIN5 conf: 69*; HNF4 counter: 90*

How did ClC(Cl)(c1nnnn1-c1ccccc1)c1nnnn1-c1ccccc1 do in these assays?
ABHD5 PLIN5 PPI: 87*; NadD block: 4; rCAG RNA binder: -1; HCV core dimer: 1; ABHD5-PLIN5 conf: 74*; HNF4 counter: 103*

What do the screens show for `Cc1ccc(-c2csc3ncnc(OCC(=O)NC(=O)NCc4ccco4)c23)cc1`?
ABHD5 PLIN5 PPI: 31*; NadD block: 15; rCAG RNA binder: 11; HCV core dimer: 49*; ABHD5-PLIN5 conf: 15; HNF4 counter: 13*

What do the screens show for `Cc1ccc(S(=O)(=O)c2c(N)n(Cc3ccco3)c3nc4ccccc4nc23)cc1C`?
ABHD5 PLIN5 PPI: 28*; NadD block: 47*; rCAG RNA binder: 17; HCV core dimer: 14; ABHD5-PLIN5 conf: 52*; HNF4 counter: 48*

What do the screens show for `Brc1ccc2cccnc2c1`?
ABHD5 PLIN5 PPI: 3; NadD block: -2; rCAG RNA binder: -2; HCV core dimer: 3

How did O=C(O)c1ccc(/C=C/C(=O)c2ccc3c(c2)OCCCO3)cc1 do in these assays?
ABHD5 PLIN5 PPI: 49*; NadD block: -2; rCAG RNA binder: 9; HCV core dimer: -2; ABHD5-PLIN5 conf: 48*; HNF4 counter: 43*

How did COc1ccc(C(O)c2nc(-c3ccc4ccccc4c3)cs2)cc1 (centres undefined) do in these assays?
ABHD5 PLIN5 PPI: -11; NadD block: -3; rCAG RNA binder: 5

What do the screens show for `Nc1ccn([C@@H]2O[C@H](C(=O)N[C@H](Cc3ccccc3)C(=O)N3CCN(CCO)CC3)[C@@H](O)[C@H]2O)c(=O)n1`?
rCAG RNA binder: 0

Results for COc1ccccc1C=C1SC(=S)NC1=O ?
ABHD5 PLIN5 PPI: 10; NadD block: 8; rCAG RNA binder: 7

What do the screens show for `O=C(CCc1c[nH]c2ccccc12)Nc1ccc(Nc2cccnc2)cc1`?
rCAG RNA binder: 2

How did CNc1nc2[nH]c(=O)c3c(c2s1)OC(N)=C(C#N)C3c1ccccc1 (centres undefined) do in these assays?
ABHD5 PLIN5 PPI: -25; NadD block: 4; rCAG RNA binder: 10; HCV core dimer: -10

How did CNC(=O)/C(C#N)=C/c1ccc(-c2nc3ccccc3s2)o1 do in these assays?
ABHD5 PLIN5 PPI: 35*; NadD block: 0; rCAG RNA binder: -6; HCV core dimer: 3; ABHD5-PLIN5 conf: 6; HNF4 counter: 4

How did CCOC(=O)Cc1nc(N2CCN(CCO)CC2)c2c(C)c(C(=O)OCC)sc2n1 do in these assays?
rCAG RNA binder: 3

What do the screens show for `Cc1ccc2cc(C#N)c(NCc3ccco3)nc2c1`?
ABHD5 PLIN5 PPI: 24*; NadD block: -1; rCAG RNA binder: -1; HCV core dimer: 5; ABHD5-PLIN5 conf: 46*; HNF4 counter: 61*

Results for Cc1cc(C)c2c(c1)C(=O)/C(=C/c1ccc(C(=O)O)cc1)CC2 ?
ABHD5 PLIN5 PPI: 14; NadD block: 1; rCAG RNA binder: 14; HCV core dimer: 10
